# pIC50: −log10 of the molar value. Activity calls are given as the source filed them. No cut-off for these calls is given here.
# Key:
# A549 [1] = experiment: Cytotoxicity against human A549 cells by MTT assay; format: functional, cell-based
# M059J [2] = experiment: Cytotoxicity against human M059J ATCC CRL2366 cells by MTT assay; format: functional, cell-based
# [3] = Inhibition of Electron transport protein complex 1 in bovine heart submitochondrial particles assessed as NADH ubiquinone oxidoreductase oxidase activity by spectrophotometric analysis in presence of exogenous ubiquinone 1; parameters: species or system Bos taurus
# Outline: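 Activated beef-heart inverted SMP were pre-equilibrated with inhibitor 5 min, then NADH was added at 30 °C. Medium: 0.25 M sucrose, 1 mM MgCl2, 2 mM KCN, antimycin A, ubiquinone Q1, 50 mM phosphate pH 7.4. Rate was followed at 340 nm, DMSO ≤2%. IC50 is half-maximal inhibition of control; mean ± SD of three independent experiments.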
# [4] = Inhibition of Electron transport protein complex 1 in bovine heart submitochondrial particles assessed as NADH oxidase activity by spectrophotometric analysis; parameters: species or system Bos taurus
# Outline: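 Beef-heart inverted SMP (stored at −80 °C in 0.25 M sucrose, 10 mM Tris-HCl pH 7.4) diluted to 0.5 mg/mL and NADH-activated. Inhibitor pre-equilibrated with SMP 5 min in 50 mM Hepes pH 7.5, 5 mM MgCl2. NADH started the reaction. Initial linear rates were read at 340 nm, 30 °C, with DMSO ≤2%. IC50 is half-maximal inhibition of control; mean ± SD, three independent experiments.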
# MCF7 [5] = experiment: Induction of shift to glycolysis in human MCF7 cells assessed as lactate production at 18.2 uM after 3 hrs; format: functional
# [6] = Cytotoxicity against human M059K ATCC CRL2365 cells by MTT assay; format: functional, cell-based
# [7] = Cytotoxicity against mouse 3LL cells by MTT assay; format: functional, cell-based
# MCF7 [8] = experiment: Cytotoxicity against human MCF7 cells by MTT assay; format: functional, cell-based
# [9] = Cytotoxicity against human MCF10A cells by MTT assay; format: cell-based; conditions: MCF-10A
# MCF7 [10] = experiment: Induction of shift to glycolysis in human MCF7 cells assessed as lactate production at < 0.15 uM after 3 hrs; format: functional
# MCF7 [11] = experiment: Induction of shift to glycolysis in human MCF7 cells assessed as lactate production at 6.6 uM after 3 hrs; format: functional
# ATCC CRL2365 = experiment: Cytotoxicity against human M059K ATCC CRL2365 cells by SRB assay; format: functional, cell-based
# [12] = Cytotoxicity against human MCF10A cells by SRB assay; format: cell-based; conditions: mcf-10a
# 3LL = experiment: Cytotoxicity against mouse 3LL cells by SRB assay; format: functional, cell-based
# Bos taurus [13] = species on record: Bos taurus; experiment: Inhibition of Electron transport protein complex 1 in bovine heart submitochondrial particles assessed as residual NADH ubiquinone oxidoreductase oxidase activity at 1 uM by spectrophotometric analysis in presence of exogenous ubiquinone 1
# A549 [14] = experiment: Cytotoxicity against human A549 cells by SRB assay; format: functional, cell-based
# MCF7 [15] = experiment: Cytotoxicity against human MCF7 cells by SRB assay; format: functional, cell-based
# MCF7 [16] = experiment: Induction of shift to glycolysis in human MCF7 cells assessed as lactate production at 0.38 uM after 3 hrs; format: functional
# M059J [17] = experiment: Cytotoxicity against human M059J ATCC CRL2366 cells by SRB assay; format: functional, cell-based
# Bos taurus [18] = species on record: Bos taurus; experiment: Inhibition of Electron transport protein complex 1 in bovine heart submitochondrial particles assessed as residual NADH oxidase activity at 1 uM by spectrophotometric analysis
# MCF7 [19] = experiment: Induction of shift to glycolysis in human MCF7 cells assessed as lactate production at 0.44 uM after 3 hrs; format: functional
SMILES,pIC50 (A549 [1]),pIC50 (M059J [2]),pIC50 [3],pIC50 [4],pIC50 [6],pIC50 [7],pIC50 (MCF7 [8]),pIC50 [9],Activity (Bos taurus [13]),Activity (Bos taurus [18]),also measured
CCCCc1ccc(OCCCCC[C@@H](O)[C@H]2CC[C@H]([C@H]3CC[C@H]([C@H](O)CCCCCOc4ccc(CCCC)cc4)O3)O2)cc1,< 4.80,< 4.80,< 4.82,7.71,< 4.80,6.19,< 4.80,< 4.80,,,Activity (MCF7 [5]): 572 µM
CCCCCC[C@H]1C(=O)O[C@H](C)[C@H](NC(=O)c2cccc(NC=O)c2O)C(=O)O[C@@H](C)[C@@H]1OC(=O)CC(C)C [ANTIMYCIN A],,,,,,,,,,,Activity (MCF7 [10]): 1520 µM
CCCCCCCCCC[C@@H](O)[C@H]1CC[C@H]([C@H]2CC[C@H]([C@H](O)CCCCCCCCCC)O2)O1 [dleta-lac-Acetogenin],< 4.70,< 4.70,4.98,7.91,< 4.70,6.00,< 4.70,< 4.70,,,Activity (MCF7 [11]): 616 µM
CCCCCCCC#CC[C@@H](O)[C@H]1CC[C@H]([C@H]2CC[C@H]([C@H](O)CC#CCCCCCCC)O2)O1,4.88,< 4.68,7.32,7.52,4.69,5.28,5.12,5.70,18%,12%,Activity (ATCC CRL2365): Active; Activity [12]: Active; Activity (3LL): Active; Activity (A549 [14]): Active; Activity (MCF7 [15]): Active; Activity (MCF7 [16]): 1080 µM; Activity (M059J [17]): Active
CCCCc1ccc(OCCC#CC[C@@H](O)[C@H]2CC[C@H]([C@H]3CC[C@H]([C@H](O)CC#CCCOc4ccc(CCCC)cc4)O3)O2)cc1,< 4.80,< 4.80,5.77,7.41,4.84,6.32,< 4.80,< 4.80,25%,18%,Activity (MCF7 [19]): 1280 µM

# Reference: ChEMBL document CHEMBL1154507, “Synthesis and characterization of Deltalac-acetogenins that potently inhibit mitochondrial complex I” (Bioorg Med Chem, 2009)
